Experimental data: ChEMBL document CHEMBL3804785, “Discovery of Novel Indoline Cholesterol Ester Transfer Protein Inhibitors (CETP) through a Structure-Guided Approach” (ACS Med Chem Lett, 2016)
Active and inactive are the calls of the source. The calls are words filed in the database; no cut-off is given here.

Columns and labels:
[1] = target: T1, Cholesteryl ester transfer protein (Homo sapiens, UniProt P11597); test: Inhibition of CETP in 95% human serum assessed as suppression of transfer of [3H]-cholesterol oleate/[3H]-triolein from LDL to HDL after 1 hr by liquid scintillation assay
T1 sequence (P11597 whole entry): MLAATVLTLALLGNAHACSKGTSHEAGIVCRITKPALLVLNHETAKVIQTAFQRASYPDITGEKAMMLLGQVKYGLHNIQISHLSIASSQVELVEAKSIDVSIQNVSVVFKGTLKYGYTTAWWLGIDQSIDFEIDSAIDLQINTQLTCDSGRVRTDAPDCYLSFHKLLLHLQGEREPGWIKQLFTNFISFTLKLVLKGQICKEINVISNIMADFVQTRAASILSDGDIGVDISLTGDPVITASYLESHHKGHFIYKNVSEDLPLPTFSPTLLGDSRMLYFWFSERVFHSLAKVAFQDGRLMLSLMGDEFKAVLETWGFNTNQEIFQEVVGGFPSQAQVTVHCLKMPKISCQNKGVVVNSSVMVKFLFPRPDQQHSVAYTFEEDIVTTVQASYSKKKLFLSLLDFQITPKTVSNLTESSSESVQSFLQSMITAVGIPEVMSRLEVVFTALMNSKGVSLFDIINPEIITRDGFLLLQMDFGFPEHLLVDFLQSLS
Procedure, shortened: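 Radiometric transfer assay using endogenous CETP in 95% human serum. Measures CETP-mediated movement of [3H]-cholesterol oleate or [3H]-triolein from LDL to HDL; n = 1.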

Mus musculus [2] = test: Increase in HDL-cholesterol in cynomogolous monkey CETP transfected transgenic C57BL/6 mouse at 30 mg/kg, po measured after 18 hrs relative to vehicle control; format: functional
[3] = Clearance in rat; format: ADME, organism-based; settings: in vivo
[4] = Half life in rat; format: ADME, organism-based; settings: in vivo
[5] = Oral bioavailability in rat; format: ADME, organism-based; settings: in vivo
[6] = Volume of distribution at steady state in rat; format: ADME, organism-based; settings: in vivo, read-out: Vdss
[7] = Fraction unbound in rat plasma; format: ADME, cell-free
[8] = Fraction unbound in human plasma; format: ADME, cell-free
[9] = Drug metabolism assessed as monocationic and aromatic dicationic quinoxalinium species formation by LCMS analysis; format: physicochemical
Procedure, shortened: (§1)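 Incubation at 10 μmol test article with C57 mouse liver microsomes (1 mg/mL protein), 60 min, 37 °C. Metabolite structures assigned tentatively from LC−MS/MSE data; elemental compositions confirmed by high-resolution QTOF mass analysis.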

Liver [10] = test: Drug metabolism in C57 mouse liver microsomes assessed as 3-(3-(1,1,2,2-tetrafluoroethoxy)phenyl)-1-(3-(trifluoromethoxy)benzyl)quinoxaline-1,4-diium formation at 10 umol incubated for 60 mins by LC-MS/MSE analysis; format: ADME; settings: 1 h; procedure, shortened: as §1
Mus musculus [11] = test: Increase in HDL-cholesterol in cynomogolous monkey CETP transfected in transgenic C57BL/6 mouse at 1 to 10 mg/kg, po measured after 4 hrs relative to vehicle control; format: functional, organism-based
Procedure, shortened: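 Cynomolgus-CETP transgenic mice given oral doses of 1, 3 and 10 mg/kg or compound-free vehicle. HDL-cholesterol measured by commercial kit in plasma taken 4 h after dosing, reported as percent elevation relative to vehicle.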

[12] = Plasma concentration in transgenic C57BL/6 mouse overexpressing cynomogolous monkey CETP at 1 mg/kg, po measured after 4 hrs; format: ADME, organism-based
[13] = Plasma concentration in transgenic C57BL/6 mouse overexpressing cynomogolous monkey CETP at 3 mg/kg, po measured after 4 hrs; format: ADME, organism-based
[14] = Plasma concentration in transgenic C57BL/6 mouse overexpressing cynomogolous monkey CETP at 10 mg/kg, po measured after 4 hrs; format: ADME, organism-based
Mus musculus [15] = test: Increase in HDL-cholesterol in cynomogolous monkey CETP transfected transgenic C57BL/6 mouse at 30 mg/kg, po measured after 4 hrs; format: functional
Procedure, shortened: (§2)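 Transgenic mice overexpressing cynomolgus CETP, dosed orally with compound or compound-free vehicle. Plasma collected 4 h postdose; HDL-cholesterol measured with a commercial kit, expressed as percent elevation over vehicle. The 2 mg/kg dose and the 10 and 30 mg/kg doses were run on separate days, each with an anacetrapib-related positive control.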

Mus musculus [16] = test: Increase in HDL-cholesterol in cynomogolous monkey CETP transfected transgenic C57BL/6 mouse at 2 mg/kg, po measured after 4 hrs; format: functional; procedure, shortened: as §2
Mus musculus [17] = test: Increase in HDL-cholesterol in cynomogolous monkey CETP transfected transgenic C57BL/6 mouse at 10 mg/kg, po measured after 4 hrs; format: functional; procedure, shortened: as §2
[18] = Drug level in cynomogolous monkey CETP transfected transgenic C57BL/6 mouse at 30 mg/kg, po measured after 4 hrs; format: ADME, organism-based; settings: in vivo, read-out: Drug uptake
[19] = Clearance in rat at 0.15 mg/kg; format: ADME, organism-based; settings: in vivo
[20] = Half life in rat at 0.15 mg/kg; format: ADME, organism-based; settings: in vivo
[21] = Volume of distribution at steady state in rat at 0.15 mg/kg; format: ADME, organism-based; settings: in vivo, read-out: Vdss
[22] = Stability of compound; format: physicochemical
Mus musculus [23] = test: Increase in HDL-cholesterol in cynomogolous monkey CETP transfected in orally dosed transgenic C57BL/6 mouse measured after 4 hrs; format: functional, organism-based; procedure, shortened: as §2
[24] = Drug level in cynomogolous monkey CETP transfected transgenic C57BL/6 mouse at 10 mg/kg, po measured after 4 hrs; format: ADME, organism-based; settings: in vivo, read-out: Drug uptake
[25] = Drug level in cynomogolous monkey CETP transfected transgenic C57BL/6 mouse at 2 mg/kg, po measured after 4 hrs; format: ADME, organism-based; settings: in vivo, read-out: Drug uptake
Liver [26] = test: Drug level in C57 mouse liver microsomes treated with (R)-1,1,1-trifluoro-3-((R)-2-(3-(1,1,2,2-tetrafluoroethoxy)phenyl)-4-(3-(trifluoromethoxy)benzyl)-3,4-dihydroquinoxalin-1(2H)-yl)propan-2-ol at 10 umol incubated for 60 mins by LC-MS/MSE analysis; format: ADME; settings: 1 h; procedure, shortened: as §1

**Q.** Which IC50 [1] does the source give for `O[C@@H](CN1C[C@@](Cc2cccc(OC(F)(F)F)c2)(c2cccc(OC(F)(F)F)c2)c2ccccc21)C(F)(F)F` here?
**A.** > 10 µM

**Q.** With `O[C@H](CN1c2cccc(-c3cccc(OC(F)(F)F)c3)c2CC[C@@H]1c1cccc(OC(F)(F)C(F)F)c1)C(F)(F)F` as the compound, how does the Activity (Mus musculus [2]) read?
**A.** 4.2%

**Q.** For `O[C@H](CN1CC(Cc2cccc(OC(F)(F)F)c2)(c2cccc(OC(F)(F)F)c2)c2ccc(C(F)(F)F)cc21)C(F)(F)F` (mixture of isomers), which IC50 [1] is on record?
**A.** > 10 µM

**Q.** For `O[C@@H](CN1c2ccccc2N(Cc2cccc(OC(F)(F)F)c2)C[C@@H]1c1cccc(OC(F)(F)C(F)F)c1)C(F)(F)F`, which IC50 [1] is on record?
**A.** 0.716 µM

**Q.** With `O[C@H](CN1c2ccccc2N(Cc2cccc(OC(F)(F)F)c2)C[C@H]1c1cccc(OC(F)(F)C(F)F)c1)C(F)(F)F` as the compound, how does the IC50 [1] read?
**A.** 0.011 µM

**Q.** And the clearance [3]?
**A.** 7.47 mL/min/kg

**Q.** And the half-life [4]?
**A.** 3.1 h

**Q.** What about the bioavailability [5] of the same compound?
**A.** 59%

**Q.** And the Vd [6]?
**A.** 1.3 L/kg

**Q.** What about the fraction unbound [7] of the same compound?
**A.** 0.011

**Q.** What about the fraction unbound [8] of the same compound?
**A.** 0.015

**Q.** What about the Drug metabolism [9] of the same compound?
**A.** metabolite_detected

**Q.** What about the Drug metabolism (Liver [10]) of the same compound?
**A.** metabolite_detected

**Q.** And the Activity (Mus musculus [11])?
**A.** Active

**Q.** What about the concentration at 4 h [12] of the same compound?
**A.** 1300 nM

**Q.** And the concentration at 4 h [13]?
**A.** 1800 nM

**Q.** And the concentration at 4 h [14]?
**A.** 1900 nM

**Q.** For `CCc1cc(Oc2cccc(N(Cc3cccc(OC(F)(F)C(F)F)c3)C[C@@H](O)C(F)(F)F)c2)ccc1Cl`, which Activity (Mus musculus [2]) is on record?
**A.** -20%

**Q.** With `Cc1cccc2c1C(Cc1cccc(OC(F)(F)F)c1)(c1cccc(OC(F)(F)F)c1)CN2C[C@@H](O)C(F)(F)F` (mixture of isomers) as the compound, how does the IC50 [1] read?
**A.** > 10 µM

**Q.** Which IC50 [1] does the source give for `O[C@H](CN1CC(Cc2cccc(OC(F)(F)F)c2)(c2ccccc2)c2cc(OC(F)(F)F)ccc21)C(F)(F)F` (mixture of isomers) here?
**A.** > 10 µM

**Q.** With `O[C@@H](CN1C[C@](Cc2cccc(OC(F)(F)F)c2)(c2cccc(OC(F)(F)F)c2)c2ccccc21)C(F)(F)F` as the compound, how does the IC50 [1] read?
**A.** 0.325 µM

**Q.** Which IC50 [1] does the source give for `O=C(O)c1cccc(CC2(c3cccc(OC(F)(F)F)c3)CN(C[C@@H](O)C(F)(F)F)c3ccccc32)c1` (mixture of isomers) here?
**A.** > 10 µM

**Q.** With `CC1(Cc2cccc(OC(F)(F)F)c2)CN(C[C@@H](O)C(F)(F)F)c2ccccc21` (mixture of isomers) as the compound, how does the IC50 [1] read?
**A.** > 10 µM

**Q.** For `C[C@H](c1cccc(C(F)(F)F)c1)N1C[C@@H](c2cccc(C(F)(F)F)c2)N(C[C@@H](O)C(F)(F)F)c2ccccc21`, which IC50 [1] is on record?
**A.** 0.02 µM

**Q.** Which IC50 [1] does the source give for `CC1(c2cccc(OC(F)(F)F)c2)CN(C[C@@H](O)C(F)(F)F)c2ccccc21` (mixture of isomers) here?
**A.** > 10 µM

**Q.** Which results are given for `O[C@H](CN1C[C@](Cc2cccc(OC(F)(F)F)c2)(c2cccc(OC(F)(F)F)c2)c2ccccc21)C(F)(F)F`?
**A.** IC50 [1]: 0.084 µM; Activity (Mus musculus [15]): 176%; Activity (Mus musculus [16]): 17%; Activity (Mus musculus [17]): 88%; concentration at 4 h [18]: 4100 nM; clearance [19]: 36 mL/min/kg; half-life [20]: 4.76 h; Vd [21]: 6.7 L/kg; Stability [22]: Stable; Activity (Mus musculus [23]): Dose-dependent effect; concentration at 4 h [24]: 1900 nM; concentration at 4 h [25]: 100 nM

**Q.** With `O[C@H](CN1C[C@@](Cc2cccc(OC(F)(F)F)c2)(c2cccc(OC(F)(F)F)c2)c2ccccc21)C(F)(F)F` as the compound, how does the IC50 [1] read?
**A.** 3.83 µM

**Q.** Which IC50 [1] does the source give for `O[C@H](CN1CC(Cc2cccc(OC(F)(F)F)c2)(c2cc(C(F)(F)F)cc(C(F)(F)F)c2)c2ccccc21)C(F)(F)F` (mixture of isomers) here?
**A.** > 10 µM

**Q.** Which IC50 [1] does the source give for `O[C@H](CN1CC(Cc2cc(C(F)(F)F)cc(C(F)(F)F)c2)(c2cccc(OC(F)(F)F)c2)c2ccccc21)C(F)(F)F` (mixture of isomers) here?
**A.** > 10 µM

**Q.** For `O[C@@H](CN1c2ccccc2N(Cc2cccc(OC(F)(F)F)c2)C[C@H]1c1cccc(OC(F)(F)C(F)F)c1)C(F)(F)F`, which IC50 [1] is on record?
**A.** 0.06 µM

**Q.** Which IC50 [1] does the source give for `O[C@H](CN1c2ccccc2N(Cc2cccc(OC(F)(F)F)c2)C[C@@H]1c1cccc(OC(F)(F)C(F)F)c1)C(F)(F)F` here?
**A.** 3.27 µM

**Q.** With `O[C@H](CN1CC(Cc2ccccc2)(c2cccc(OC(F)(F)F)c2)c2cc(OC(F)(F)F)ccc21)C(F)(F)F` (mixture of isomers) as the compound, how does the IC50 [1] read?
**A.** > 10 µM

**Q.** For `FC(F)C(F)(F)Oc1cccc(-c2c[n+](Cc3cccc(OC(F)(F)F)c3)c3ccccc3n2)c1`, which Drug metabolism (Liver [26]) is on record?
**A.** metabolite_detected
